A short description of data set [1]: Half life in rat at 1 mg/kg, iv. Format: ADME, organism-based. Conditions: in vivo.
Data set [2] is described as follows: Observed volume of distribution at steady state in rat at 1 mg/kg, iv. Particulars: in vivo, read-out: Vdss. Format: ADME, organism-based.
Data set [3] is described as follows: AUClast in rat at 1 mg/kg, iv. Format: ADME, organism-based. Set-up: time 0 - last, route intravenous, dose 1 mg/kg. Particulars: in vivo.
The nature of data set [4]: Observed AUCinfinity in rat at 1 mg/kg, iv. Format: ADME, organism-based. Set-up: time infinity, route intravenous, dose 1 mg/kg. Particulars: in vivo.
A short description of data set [5]: Observed MRT infinity in rat at 1 mg/kg, iv. Particulars: in vivo. Format: ADME, organism-based.
The nature of data set [6]: Observed clearance in rat at 1 mg/kg, iv. Conditions: in vivo. Format: ADME, organism-based.
Data set [7] deals with T1, Stimulator of interferon genes protein (Mus musculus, UniProt Q3TBT3).
T1 sequence (Q3TBT3 whole entry): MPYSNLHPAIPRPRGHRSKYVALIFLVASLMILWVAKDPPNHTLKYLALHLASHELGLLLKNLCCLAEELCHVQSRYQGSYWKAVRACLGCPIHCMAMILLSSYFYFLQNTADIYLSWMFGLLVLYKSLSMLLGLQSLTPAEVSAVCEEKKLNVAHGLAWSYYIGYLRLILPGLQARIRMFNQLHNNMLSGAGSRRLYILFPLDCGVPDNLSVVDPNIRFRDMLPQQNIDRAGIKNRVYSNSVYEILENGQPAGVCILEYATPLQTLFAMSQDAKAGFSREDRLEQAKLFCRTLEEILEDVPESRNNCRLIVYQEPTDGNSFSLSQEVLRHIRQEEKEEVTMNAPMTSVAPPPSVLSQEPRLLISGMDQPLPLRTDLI
Briefly: Activation of mouse STING expressed in RAW-Lucia ISG cells incubated for 24 hrs by secreted luciferase reporter gene assay.

Data set [8] has as its target T2, Stimulator of interferon genes protein (Homo sapiens, UniProt Q86WV6). Briefly: Activation of human STING (139 to 379 residues) expressed in THP1-Blue ISG cells at 10 uM incubated for 24 hrs by quanti-blue SEAP reporter gene assay relative to control. Particulars: filed as activator. Format: cell-based. In short, it runs like this: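 THP1-Blue-ISG cells (1 × 10⁵/well) treated for 24 h; single-concentration screen at 10 μM. SEAP ISG reporter in 20 μL supernatant read with QUANTI-Blue at 650 nm. Activation given as fold over control, averaging at least two experiments.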

Data set [9] concerns the target T3, Stimulator of interferon genes protein (Mus musculus) (UniProt Q3TBT3).
T3 sequence (whole entry): T1 sequence (Q3TBT3 whole entry)
Briefly: Activation of mouse STING expressed in RAW-Lucia ISG cells at 50 uM incubated for 24 hrs by QUANTI-Luc luciferase reporter gene assay relative to control. Conditions: filed as activator.

For data set [10], the target named is T2, Stimulator of interferon genes protein. Briefly: Activation of human STING expressed in THP1-Dual cells incubated for 24 hrs by secreted luciferase reporter gene assay.
Data set [11] concerns the target T3, Stimulator of interferon genes protein (Mus musculus). Briefly: Activation of mouse STING expressed in RAW-Lucia ISG cells at 50 uM incubated for 24 hrs by quanti-blue SEAP reporter gene assay relative to control. Format: cell-based. Conditions: filed as activator.
For data set [12], the target named is Voltage-gated inwardly rectifying potassium channel KCNH2 (Homo sapiens, UniProt Q12809). Briefly: Inhibition of human ERG.
Data set [13] in a line: Solubility of the compound. Format: physicochemical.

The structures appear in SMILES notation. A value given as a limit tells only on which side of the number the result lay.

T2 sequence (Q86WV6 whole entry, the tested form may be a part): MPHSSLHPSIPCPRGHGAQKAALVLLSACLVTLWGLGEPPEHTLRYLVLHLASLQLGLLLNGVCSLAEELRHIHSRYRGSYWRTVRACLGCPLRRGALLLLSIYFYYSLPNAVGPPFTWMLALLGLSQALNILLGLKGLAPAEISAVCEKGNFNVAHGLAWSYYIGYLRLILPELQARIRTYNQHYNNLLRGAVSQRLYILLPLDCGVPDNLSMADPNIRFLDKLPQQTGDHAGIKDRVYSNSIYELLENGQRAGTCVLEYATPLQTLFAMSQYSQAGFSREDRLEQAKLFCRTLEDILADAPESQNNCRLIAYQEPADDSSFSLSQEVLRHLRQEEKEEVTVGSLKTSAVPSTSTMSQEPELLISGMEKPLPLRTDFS
Chain of Voltage-gated inwardly rectifying potassium channel KCNH2 (Q12809 whole entry): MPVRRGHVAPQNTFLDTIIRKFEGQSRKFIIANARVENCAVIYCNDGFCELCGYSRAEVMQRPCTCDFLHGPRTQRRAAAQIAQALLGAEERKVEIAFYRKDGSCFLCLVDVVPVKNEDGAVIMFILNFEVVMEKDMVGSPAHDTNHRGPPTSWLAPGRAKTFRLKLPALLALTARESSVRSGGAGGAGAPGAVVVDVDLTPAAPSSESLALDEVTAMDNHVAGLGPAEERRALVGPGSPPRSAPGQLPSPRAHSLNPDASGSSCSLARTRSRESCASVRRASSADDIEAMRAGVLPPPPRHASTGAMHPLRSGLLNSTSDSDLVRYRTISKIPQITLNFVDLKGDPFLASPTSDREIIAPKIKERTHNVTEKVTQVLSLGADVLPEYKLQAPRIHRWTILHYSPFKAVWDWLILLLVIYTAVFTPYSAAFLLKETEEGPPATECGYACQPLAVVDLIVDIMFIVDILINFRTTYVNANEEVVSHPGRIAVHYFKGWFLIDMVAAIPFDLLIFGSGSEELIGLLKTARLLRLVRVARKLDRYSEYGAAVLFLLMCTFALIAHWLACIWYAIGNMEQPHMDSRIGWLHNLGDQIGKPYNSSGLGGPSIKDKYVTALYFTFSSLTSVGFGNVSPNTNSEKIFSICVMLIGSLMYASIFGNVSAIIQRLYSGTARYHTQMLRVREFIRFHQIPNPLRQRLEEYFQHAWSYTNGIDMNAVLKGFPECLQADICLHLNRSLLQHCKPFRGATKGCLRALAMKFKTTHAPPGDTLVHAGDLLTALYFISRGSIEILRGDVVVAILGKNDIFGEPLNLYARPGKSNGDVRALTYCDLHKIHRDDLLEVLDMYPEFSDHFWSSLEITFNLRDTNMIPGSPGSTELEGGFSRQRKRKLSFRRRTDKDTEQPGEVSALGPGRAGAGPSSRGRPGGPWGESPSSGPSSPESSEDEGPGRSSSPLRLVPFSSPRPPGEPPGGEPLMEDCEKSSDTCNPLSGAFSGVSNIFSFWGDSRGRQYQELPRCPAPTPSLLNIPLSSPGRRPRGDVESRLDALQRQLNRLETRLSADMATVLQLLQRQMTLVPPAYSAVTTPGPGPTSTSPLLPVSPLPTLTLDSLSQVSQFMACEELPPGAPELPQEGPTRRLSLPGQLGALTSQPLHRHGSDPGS

Compound `CCn1nc(C)cc1C(=O)Nc1nc2cc(C(N)=O)cc(OC)c2n1C/C=C/Cn1c(NC(=O)c2cc(C)nn2CC)nc2cc(C(N)=O)cc(OCCCN3CCOCC3)c21` [listing 1 of 2 here] showed a half-life in data set [1] of 68.4 min. The Vd in [2] came to 0.965 L/kg. The exposure AUC(0-t) in [3] was found to be 657 ng·h/mL. Also, the AUC(0-inf) in data set [4] came to 666 ng·h/mL. The mean residence time MRT inf in [5] came out at 38 min. In [6], this compound registered a clearance of 26 mL/min/kg.

With `CCn1nc(C)cc1C(=O)/N=c1\[nH]c2cc(-c3ncn[nH]3)cc(OC)c2n1C/C=C/Cn1/c(=N/C(=O)c2cc(C)nn2CC)[nH]c2cc(C(N)=O)cc(OCCCO)c21`, the concentration giving a half-maximal response (EC50) in data set [7] is above 50 µM; in [10], 2.66 µM. For the same compound, the fold change (FC) turned out to be 16.7 in data set [8] and 0.96 in [9].

With `CCn1nc(C)cc1C(=O)/N=c1\[nH]c2cc(-c3cn(CCOCCOC)nn3)cc(OC)c2n1C/C=C/Cn1/c(=N/C(=O)c2cc(C)nn2CC)[nH]c2cc(C(N)=O)cc(OCCCN3CCOCC3)c21`, the fold change (FC) in [8] was determined as 17.2; in data set [9] it was 1.16.

For `CCn1nc(C)cc1C(=O)/N=c1\[nH]c2cc(C(N)=O)cc(OC)c2n1C/C=C/Cn1/c(=N/C(=O)c2cc(C)nn2CC)[nH]c2cc(C#N)cc(OCCCN3CCOCC3)c21`, the figures for the EC50 in [7] and in [10] were above 50 µM and 1.02 µM, respectively. Besides, the values for the fold change (FC) in data set [8] and in data set [9] were 13.4 and 1.07, respectively.

On to `CCn1nc(C)cc1C(=O)/N=c1\[nH]c2cc(-c3ncn[nH]3)cc(OC)c2n1[C@H]1CC[C@@H](n2/c(=N/C(=O)c3cc(C)nn3CC)[nH]c3cc(C(N)=O)cc(OCCCN4CCOCC4)c32)CC1`, for which the fold change (FC) came to 1.14 in data set [8] and 0.59 in [11].

For `CCn1nc(C)cc1C(=O)Nc1nc2cc(C(N)=O)cc(OC)c2n1C/C=C/Cn1c(NC(=O)c2cc(C)nn2CC)nc2cc(C(N)=O)cc(OCCCN3CCOCC3)c21` [listing 2 of 2 here], the half-maximal inhibitory concentration (IC50) in data set [12] was above 40 µM.

For `CCn1nc(C)cc1C(=O)/N=c1\[nH]c2cc(C(N)=O)cc(OC)c2n1C/C=C/Cn1c(C(=O)CCC(=O)OC)nc2cc(C(N)=O)cc(OCCCN3CCOCC3)c21`, the fold change (FC) in data set [8] was 0.83; in [11], 0.9.

`CCn1nc(C)cc1C(=O)/N=c1\[nH]c2cc(-c3ncn[nH]3)cc(OC)c2n1C/C=C/Cn1/c(=N/C(=O)c2cc(C)nn2CC)[nH]c2cc(C(N)=O)cc(OCCCN3CCOCC3)c21.Cl.Cl.Cl` showed an IC50 in data set [12] above 40 µM. The compound also displayed a solubility in data set [13] of 71.3 mg/mL.

Consider `CCn1nc(C)cc1CCc1nc2cc(C(N)=O)cc(OC)c2n1C/C=C/Cn1c(CCc2cc(C)nn2CC)nc2cc(C(N)=O)cc(OCCCN3CCOCC3)c21`, for which the fold change (FC) in data set [8] was found to be 0.95; in data set [9] it was 0.9.

For `CCn1nc(C)cc1C(=O)/N=c1\[nH]c2cc(-c3ncn[nH]3)cc(OC)c2n1C/C=C/Cn1/c(=N/C(=O)c2cc(C)nn2CC)[nH]c2cc(C#N)cc(OCCCN3CCOCC3)c21`, the EC50 in data set [7] is above 50 µM; in data set [10] it was 26 µM. The fold change (FC) in [8] came to 11.1; in [9] it was 1.34.

On to `CCn1nc(C)cc1C(=O)/N=c1\[nH]c2cc(C#N)cc(OC)c2n1C/C=C/Cn1/c(=N/C(=O)c2cc(C)nn2CC)[nH]c2cc(C#N)cc(OCCCN3CCOCC3)c21`, for which the concentration for a half-maximal effect (EC50) in data set [7] and in data set [10] was above 50 µM in each case. Also, the fold change (FC) in data set [8] came to 7.9; in [11] it was 1.16.

As to `CCn1nc(C)cc1C(=O)/N=c1\[nH]c2cc(-c3ncc[nH]3)cc(OC)c2n1C/C=C/Cn1/c(=N/C(=O)c2cc(C)nn2CC)[nH]c2cc(C(N)=O)cc(OCCCN3CCOCC3)c21`, the half-maximal effective concentration (EC50) is above 50 µM in data set [7] and 3.28 µM in [10]. For the same compound, the fold change (FC) stood at 17.5 in data set [8] and 1.42 in data set [9].

As to `CCn1nc(C)cc1C(=O)/N=c1\[nH]c2cc(-c3ncc[nH]3)cc(OC)c2n1C/C=C/Cn1/c(=N/C(=O)c2cc(C)nn2CC)[nH]c2cc(-c3ncc[nH]3)cc(OCCCN3CCOCC3)c21`, the fold change (FC) in data set [8] was 1.22; in data set [9], 1.21.

Regarding `CCn1nc(C)cc1C(=O)/N=c1\[nH]c2cc(C(N)=O)cc(OC)c2n1C/C=C/Cn1c(C(=O)CCC(=O)O)nc2cc(C(N)=O)cc(OCCCN3CCOCC3)c21`, the fold change (FC) in [8] was 0.86; in [11] it was 0.93.

As for `CCn1nc(C)cc1C(=O)/N=c1\[nH]c2cc(-c3ncn[nH]3)cc(OC)c2n1C/C=C/Cn1/c(=N/C(=O)c2cc(C)nn2CC)[nH]c2cc(C(N)=O)c3c(c21)OCCO3`, the fold change (FC) in data set [8] was 1.58; in data set [11], 1.1.

On to `CCn1nc(C)cc1C(=O)/N=c1\[nH]c2cc(-c3ncn[nH]3)cc(OC)c2n1CCCCn1/c(=N/C(=O)c2cc(C)nn2CC)[nH]c2cc(C(N)=O)cc(OCCCN3CCOCC3)c21`, for which the fold change (FC) in data set [8] turned out to be 1.28; in data set [11], 1.2.

`CCn1nc(C)cc1/C=C/c1nc2cc(C(N)=O)cc(OC)c2n1C/C=C/Cn1c(/C=C/c2cc(C)nn2CC)nc2cc(C(N)=O)cc(OCCCN3CCOCC3)c21`: the values for the fold change (FC) in data set [8] and in data set [9] were 0.98 and 0.96, respectively.

`CCn1nc(C)cc1C(=O)/N=c1\[nH]c2cc(C(N)=O)cc(OC)c2n1C/C=C/Cn1/c(=N/C(=O)c2cc(C)nn2CC)[nH]c2cc(-c3ncc[nH]3)cc(OCCCN3CCOCC3)c21`: the figures for the EC50 in data set [7] and in data set [10] were above 50 µM and 0.79 µM, respectively. For the same compound, the figures for the fold change (FC) in data set [8] and in [9] were 17.3 and 1.18, respectively.

Turning to `COc1cc(C(N)=O)cc2nc(C(=O)CCC(=O)O)n(C/C=C/Cn3c(C(=O)CCC(=O)O)nc4cc(C(N)=O)cc(OCCCN5CCOCC5)c43)c12`, the values for the fold change (FC) in [8] and in [11] were 9 and 1.4, respectively.

Regarding `CCn1nc(C)cc1C(=O)/N=c1\[nH]c2cc(-c3nc(C)n[nH]3)cc(OC)c2n1C/C=C/Cn1/c(=N/C(=O)c2cc(C)nn2CC)[nH]c2cc(C(N)=O)cc(OCCCN3CCOCC3)c21`, the results for the concentration for a half-maximal effect (EC50) in [7] and in data set [10] were above 50 µM and 2.55 µM, respectively. The fold change (FC) turned out to be 18.8 in data set [8] and 0.92 in data set [9].

As to `CCn1nc(C)cc1C(=O)/N=c1\[nH]c2cc(C3=NCCO3)cc(OC)c2n1C/C=C/Cn1/c(=N/C(=O)c2cc(C)nn2CC)[nH]c2cc(C(N)=O)cc(OCCCN3CCOCC3)c21`, the EC50 is above 50 µM in [7] and 1.54 µM in [10]. The results for the fold change (FC) in [8] and in [9] were 18.3 and 0.99, respectively.

On to `CCn1nc(C)cc1C(=O)/N=c1\[nH]c2cc(-c3ncn[nH]3)cc(OC)c2n1C/C=C/Cn1/c(=N/C(=O)c2cc(C)nn2CC)[nH]c2cc(-c3ncn[nH]3)cc(OCCCN3CCOCC3)c21`, for which the fold change (FC) in [8] was 4.9; in data set [9], 1.18.

Take `CCn1nc(C)cc1C(=O)/N=c1\[nH]c2cc(C(N)=O)cc(OC)c2n1C/C=C/Cn1/c(=N/C(=O)c2cc(C)nn2CC)[nH]c2cc(-c3ncn[nH]3)cc(OCCCN3CCOCC3)c21`: the EC50 was above 50 µM in [7] and 0.33 µM in data set [10]. Also, the fold change (FC) was found to be 17 in data set [8] and 2.17 in data set [9].

On to `CCn1nc(C)cc1C(=O)/N=c1\[nH]c2cc(-c3ncn[nH]3)cc(OC)c2n1[C@H]1CC[C@H](n2/c(=N/C(=O)c3cc(C)nn3CC)[nH]c3cc(C(N)=O)cc(OCCCN4CCOCC4)c32)CC1`, for which the EC50 in data set [7] and in data set [10] was above 50 µM throughout. For the same compound, the fold change (FC) in data set [8] worked out at 3.86; in [9] it was 0.48.

Turning to `CCn1nc(C)cc1C(=O)/N=c1\[nH]c2cc(-c3ncn[nH]3)cc(OC)c2n1C/C=C/Cn1/c(=N/C(=O)c2cc(C)nn2CC)[nH]c2cc(C(N)=O)c3ccoc3c21`, the fold change (FC) in data set [8] was 17; in data set [11] it was 1.14.

For `COC(=O)CCC(=O)c1nc2cc(C(N)=O)cc(OC)c2n1C/C=C/Cn1c(C(=O)CCC(=O)OC)nc2cc(C(N)=O)cc(OCCCN3CCOCC3)c21`, the EC50 in data set [7] was above 50 µM; in [10], 29.1 µM. Moreover, the fold change (FC) in data set [8] was determined as 6.16; in data set [9], 1.01.

Values taken from ChEMBL document CHEMBL4808161, “Structure-Activity Relationship Study of Amidobenzimidazole Analogues Leading to Potent and Systemically Administrable Stimulator of Interferon Gene (STING) Agonists” (J Med Chem, 2021).
